Results: ChEMBL document CHEMBL5724801, “EUbOPEN Chemogenomics Library - Multiplex” (2024)
Values joined by “and” are separate entries in the source; they are usually repeats but may differ in a detail not shown here. Identical values can stand only once.

System: HEK-293T
Experiment: Multiplex assay against HEK293T
Format: toxicity, cell-based
Conditions: human
Summary of the method: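 Live cells carried four stains from seeding: Hoechst33342, BioTracker Green Microtubule Cytoskeleton Dye, MitoTracker Red and Annexin V Alexa Fluor 680. They were imaged on a CQ1 microscope at 37°C and 5% CO2 after compound addition. Using CellPathfinder machine-learning gating, cells were split into Hoechst high-intensity objects or normal cells, normal cells into healthy, pyknosed or fragmented nuclei, and pyknosed cells into mitotic or apoptotic; tubulin, mitochondrial-mass and membrane-permeability phenotypes are per cents of healthy-nucleus cells.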

[1] = 12 h, 1 µM, compound concentration 1 uM
[2] = 12 h, 10 µM, compound concentration 10 uM
[3] = 24 h, 1 µM, compound concentration 1 uM
[4] = 24 h, 10 µM, compound concentration 10 uM
[5] = 48 h, 1 µM, compound concentration 1 uM
[6] = 48 h, 10 µM, compound concentration 10 uM

## O=C(NCCO)c1cccc(-c2cc(Nc3ccc(OC(F)(F)F)cc3)ncn2)c1
[1]
  Population Apoptotic (%): 27% and 40%
  Population Fragmented Nuclei (%): 7% and 4%
  Population Healthy Nuclei (%): 78% and 77%
  Population Hoechst High Intensity Objects (%): 8% and 6%
  Population Membrane Permeable-Phenotype (%): 0%
  Population Mitochondria Different-Phenotype (%): 47% and 60%
  Population Mitotic Cells (%): 72% and 59%
  Population Normal (%): 91% and 93%
  Population Pyknosed Nuclei (%): 13% and 17%
  Population Tubulin-Different-Phenotype (%): 23% and 16%
  Total Cell Count: 409 and 262
[2]
  Population Apoptotic (%): 55% and 63%
  Population Fragmented Nuclei (%): 6% and 5%
  Population Healthy Nuclei (%): 76% and 73%
  Population Hoechst High Intensity Objects (%): 10% and 12%
  Population Membrane Permeable-Phenotype (%): 0%
  Population Mitochondria Different-Phenotype (%): 69% and 74%
  Population Mitotic Cells (%): 44% and 36%
  Population Normal (%): 89% and 87%
  Population Pyknosed Nuclei (%): 17% and 21%
  Population Tubulin-Different-Phenotype (%): 49% and 26%
  Total Cell Count: 374 and 325
[3]
  Population Apoptotic (%): 26% and 41%
  Population Fragmented Nuclei (%): 11% and 7%
  Population Healthy Nuclei (%): 78% and 79%
  Population Hoechst High Intensity Objects (%): 4% and 6%
  Population Membrane Permeable-Phenotype (%): 0%
  Population Mitochondria Different-Phenotype (%): 21% and 38%
  Population Mitotic Cells (%): 73% and 58%
  Population Normal (%): 95% and 93%
  Population Pyknosed Nuclei (%): 10% and 13%
  Population Tubulin-Different-Phenotype (%): 15% and 17%
  Total Cell Count: 538 and 331
[4]
  Population Apoptotic (%): 39% and 50%
  Population Fragmented Nuclei (%): 5% and 6%
  Population Healthy Nuclei (%): 80% and 77%
  Population Hoechst High Intensity Objects (%): 7% and 14%
  Population Membrane Permeable-Phenotype (%): 0%
  Population Mitochondria Different-Phenotype (%): 61% and 56%
  Population Mitotic Cells (%): 60% and 50%
  Population Normal (%): 92% and 85%
  Population Pyknosed Nuclei (%): 14% and 15%
  Population Tubulin-Different-Phenotype (%): 38% and 22%
  Total Cell Count: 447 and 354
[5]
  Population Apoptotic (%): 17% and 37%
  Population Fragmented Nuclei (%): 12% and 9%
  Population Healthy Nuclei (%): 80% and 79%
  Population Hoechst High Intensity Objects (%): 3% and 5%
  Population Membrane Permeable-Phenotype (%): 2% and 0%
  Population Mitochondria Different-Phenotype (%): 17% and 23%
  Population Mitotic Cells (%): 82% and 62%
  Population Normal (%): 96% and 94%
  Population Pyknosed Nuclei (%): 7% and 10%
  Population Tubulin-Different-Phenotype (%): 13% and 9%
  Total Cell Count: 897 and 476
[6]
  Population Apoptotic (%): 41% and 58%
  Population Fragmented Nuclei (%): 10% and 16%
  Population Healthy Nuclei (%): 79% and 72%
  Population Hoechst High Intensity Objects (%): 8% and 17%
  Population Membrane Permeable-Phenotype (%): 1% and 0%
  Population Mitochondria Different-Phenotype (%): 36%
  Population Mitotic Cells (%): 58% and 41%
  Population Normal (%): 91% and 82%
  Population Pyknosed Nuclei (%): 10% and 11%
  Population Tubulin-Different-Phenotype (%): 18% and 13%
  Total Cell Count: 595 and 504

## CC[C@H]1OC(=O)[C@H](C)[C@@H](O[C@H]2C[C@@](C)(OC)[C@@H](O)[C@H](C)O2)[C@H](C)[C@@H](O[C@@H]2O[C@H](C)C[C@H](N(C)C)[C@H]2O)[C@@]2(C)CC(C)=C(O2)[C@H](C)[C@@H](O)[C@]1(C)O
[1]
  Population Apoptotic (%): 35% and 45%
  Population Fragmented Nuclei (%): 8% and 3%
  Population Healthy Nuclei (%): 74% and 84%
  Population Hoechst High Intensity Objects (%): 6% and 7%
  Population Membrane Permeable-Phenotype (%): 0%
  Population Mitochondria Different-Phenotype (%): 56% and 72%
  Population Mitotic Cells (%): 64% and 54%
  Population Normal (%): 93% and 92%
  Population Pyknosed Nuclei (%): 17% and 11%
  Population Tubulin-Different-Phenotype (%): 41% and 27%
  Total Cell Count: 367 and 300
[2]
  Population Apoptotic (%): 55% and 56%
  Population Fragmented Nuclei (%): 8% and 11%
  Population Healthy Nuclei (%): 71% and 72%
  Population Hoechst High Intensity Objects (%): 13% and 10%
  Population Membrane Permeable-Phenotype (%): 0%
  Population Mitochondria Different-Phenotype (%): 87% and 91%
  Population Mitotic Cells (%): 44% and 43%
  Population Normal (%): 86% and 89%
  Population Pyknosed Nuclei (%): 19% and 16%
  Population Tubulin-Different-Phenotype (%): 76% and 77%
  Total Cell Count: 383 and 217
[3]
  Population Apoptotic (%): 20% and 35%
  Population Fragmented Nuclei (%): 8%
  Population Healthy Nuclei (%): 78%
  Population Hoechst High Intensity Objects (%): 3% and 6%
  Population Membrane Permeable-Phenotype (%): 0%
  Population Mitochondria Different-Phenotype (%): 35% and 49%
  Population Mitotic Cells (%): 79% and 64%
  Population Normal (%): 96% and 93%
  Population Pyknosed Nuclei (%): 13% and 12%
  Population Tubulin-Different-Phenotype (%): 24% and 22%
  Total Cell Count: 493 and 371
[4]
  Population Apoptotic (%): 42% and 70%
  Population Fragmented Nuclei (%): 9% and 10%
  Population Healthy Nuclei (%): 75% and 71%
  Population Hoechst High Intensity Objects (%): 11% and 10%
  Population Membrane Permeable-Phenotype (%): 0%
  Population Mitochondria Different-Phenotype (%): 74% and 87%
  Population Mitotic Cells (%): 57% and 29%
  Population Normal (%): 88% and 89%
  Population Pyknosed Nuclei (%): 15% and 18%
  Population Tubulin-Different-Phenotype (%): 75% and 80%
  Total Cell Count: 499 and 254
[5]
  Population Apoptotic (%): 30% and 21%
  Population Fragmented Nuclei (%): 12%
  Population Healthy Nuclei (%): 76% and 78%
  Population Hoechst High Intensity Objects (%): 8% and 6%
  Population Membrane Permeable-Phenotype (%): 0%
  Population Mitochondria Different-Phenotype (%): 28% and 34%
  Population Mitotic Cells (%): 69% and 78%
  Population Normal (%): 91% and 93%
  Population Pyknosed Nuclei (%): 11% and 9%
  Population Tubulin-Different-Phenotype (%): 21% and 20%
  Total Cell Count: 718 and 584
[6]
  Population Apoptotic (%): 50% and 53%
  Population Fragmented Nuclei (%): 12%
  Population Healthy Nuclei (%): 74% and 75%
  Population Hoechst High Intensity Objects (%): 10% and 12%
  Population Membrane Permeable-Phenotype (%): 1% and 0%
  Population Mitochondria Different-Phenotype (%): 61% and 84%
  Population Mitotic Cells (%): 50% and 46%
  Population Normal (%): 89% and 87%
  Population Pyknosed Nuclei (%): 12% and 11%
  Population Tubulin-Different-Phenotype (%): 56% and 73%
  Total Cell Count: 671 and 300

## CCCOc1ccc2[nH]cc(C3=CCNCC3)c2n1.Cl
[1]
  Population Apoptotic (%): 32% and 44%
  Population Fragmented Nuclei (%): 5% and 6%
  Population Healthy Nuclei (%): 81% and 82%
  Population Hoechst High Intensity Objects (%): 5% and 4%
  Population Membrane Permeable-Phenotype (%): 0%
  Population Mitochondria Different-Phenotype (%): 41% and 52%
  Population Mitotic Cells (%): 68% and 55%
  Population Normal (%): 94% and 95%
  Population Pyknosed Nuclei (%): 12% and 10%
  Population Tubulin-Different-Phenotype (%): 39% and 21%
  Total Cell Count: 416 and 344
[2]
  Population Apoptotic (%): 43% and 55%
  Population Fragmented Nuclei (%): 5% and 6%
  Population Healthy Nuclei (%): 78% and 82%
  Population Hoechst High Intensity Objects (%): 10% and 4%
  Population Membrane Permeable-Phenotype (%): 0%
  Population Mitochondria Different-Phenotype (%): 58% and 76%
  Population Mitotic Cells (%): 56% and 44%
  Population Normal (%): 89% and 95%
  Population Pyknosed Nuclei (%): 15% and 11%
  Population Tubulin-Different-Phenotype (%): 41%
  Total Cell Count: 446 and 387
[3]
  Population Apoptotic (%): 28% and 35%
  Population Fragmented Nuclei (%): 10% and 9%
  Population Healthy Nuclei (%): 76% and 80%
  Population Hoechst High Intensity Objects (%): 3% and 2%
  Population Membrane Permeable-Phenotype (%): 0% and 1%
  Population Mitochondria Different-Phenotype (%): 26% and 29%
  Population Mitotic Cells (%): 71% and 64%
  Population Normal (%): 96% and 97%
  Population Pyknosed Nuclei (%): 12% and 9%
  Population Tubulin-Different-Phenotype (%): 24% and 14%
  Total Cell Count: 558 and 425
[4]
  Population Apoptotic (%): 39% and 51%
  Population Fragmented Nuclei (%): 12% and 6%
  Population Healthy Nuclei (%): 74% and 81%
  Population Hoechst High Intensity Objects (%): 7% and 3%
  Population Membrane Permeable-Phenotype (%): 0%
  Population Mitochondria Different-Phenotype (%): 50% and 63%
  Population Mitotic Cells (%): 60% and 48%
  Population Normal (%): 92% and 96%
  Population Pyknosed Nuclei (%): 12% and 11%
  Population Tubulin-Different-Phenotype (%): 38% and 34%
  Total Cell Count: 583 and 502
[5]
  Population Apoptotic (%): 17% and 38%
  Population Fragmented Nuclei (%): 13% and 9%
  Population Healthy Nuclei (%): 79% and 82%
  Population Hoechst High Intensity Objects (%): 2% and 1%
  Population Membrane Permeable-Phenotype (%): 0% and 1%
  Population Mitochondria Different-Phenotype (%): 15% and 20%
  Population Mitotic Cells (%): 82% and 61%
  Population Normal (%): 97% and 98%
  Population Pyknosed Nuclei (%): 6% and 7%
  Population Tubulin-Different-Phenotype (%): 12% and 9%
  Total Cell Count: 872 and 657
[6]
  Population Apoptotic (%): 35% and 26%
  Population Fragmented Nuclei (%): 14% and 13%
  Population Healthy Nuclei (%): 76% and 80%
  Population Hoechst High Intensity Objects (%): 6% and 5%
  Population Membrane Permeable-Phenotype (%): 0%
  Population Mitochondria Different-Phenotype (%): 41% and 37%
  Population Mitotic Cells (%): 64% and 73%
  Population Normal (%): 93% and 94%
  Population Pyknosed Nuclei (%): 8% and 6%
  Population Tubulin-Different-Phenotype (%): 23% and 20%
  Total Cell Count: 776 and 733
